Data set [1] has as its target T1, Protein cereblon/Cyclin-dependent kinase 9 (Homo sapiens, UniProt P50750+Q96SW2). Kind of data set: PROTAC activity at CRBN/CDK9 in human MOLM-13 cells assessed as induction of CDK9 degradation incubated for 6 hrs by Western blot analysis. (In western blotting, separated proteins are transferred to a membrane and probed.)
Target sequence in this assay (P50750 whole entry): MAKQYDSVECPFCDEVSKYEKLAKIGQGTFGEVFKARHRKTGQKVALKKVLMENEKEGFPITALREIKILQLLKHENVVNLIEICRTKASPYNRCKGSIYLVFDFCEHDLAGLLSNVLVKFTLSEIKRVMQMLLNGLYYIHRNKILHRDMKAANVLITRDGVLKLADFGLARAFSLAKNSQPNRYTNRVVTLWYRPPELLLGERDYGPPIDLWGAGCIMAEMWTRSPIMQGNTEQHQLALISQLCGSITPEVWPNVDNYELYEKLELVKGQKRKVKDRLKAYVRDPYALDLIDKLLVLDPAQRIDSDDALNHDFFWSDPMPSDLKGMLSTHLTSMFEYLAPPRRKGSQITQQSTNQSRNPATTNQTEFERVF
Target sequence in this assay (Q96SW2 whole entry): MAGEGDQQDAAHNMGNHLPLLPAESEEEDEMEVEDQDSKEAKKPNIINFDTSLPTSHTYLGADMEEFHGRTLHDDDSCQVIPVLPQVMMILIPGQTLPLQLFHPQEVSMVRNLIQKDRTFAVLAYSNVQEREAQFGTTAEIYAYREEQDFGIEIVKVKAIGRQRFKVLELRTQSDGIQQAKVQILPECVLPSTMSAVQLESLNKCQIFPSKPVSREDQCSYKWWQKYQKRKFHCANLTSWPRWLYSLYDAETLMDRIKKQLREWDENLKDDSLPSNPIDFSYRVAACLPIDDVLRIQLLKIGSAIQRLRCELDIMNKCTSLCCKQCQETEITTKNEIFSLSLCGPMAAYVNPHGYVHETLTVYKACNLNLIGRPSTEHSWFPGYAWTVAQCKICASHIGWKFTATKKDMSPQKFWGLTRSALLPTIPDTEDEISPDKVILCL
For data set [2], the system named is MV4-11. Kind of data set: Antiproliferative activity against human MV4-11 cells assessed as inhibition of cell growth measured after 48 hrs by MTS assay. The note with it: MV4-11, 48 h; for pIC50: read-out: IC50; for IC50: read-out: pIC50 (converted). It counts as functional, cell-based.
A short description of data set [3]: Kinetic solubility of the compound at pH 7.4 incubated for 1.5 hrs under shaking condition by UV plate reader analysis. In kind it is physicochemical. The note with it: buffer, read-out: Kinetic_solubility.
Data set [4] in a line: Lipophilicity, logK of compound at pH 7.7 in presence of 80% acetonitrile by HPLC analysis. In kind it is physicochemical. The note with it: buffer.
Data set [5] concerns the target T1, Protein cereblon/Cyclin-dependent kinase 9. Kind of data set: PROTAC activity at CRBN/CDK9 in human MOLM-13 cells assessed as induction of CDK9 degradation by measuring maximal efficacy at 0.01 to 5 uM incubated for 6 hrs by Western blot analysis relative to control. To be noted: dose 0.01-5 µM.
Target sequence in this assay (P50750 whole entry, looked up): as the sequence (P50750 whole entry) above
Target sequence in this assay (Q96SW2 whole entry, looked up): as the sequence (Q96SW2 whole entry) above
In data set [6] the test system is MV4-11. Kind of data set: Antiproliferative activity against human MV4-11 cells assessed as inhibition of cell growth measured after 48 hrs in presence of human serum by MTS assay. In kind it is functional. Put shortly:
(§1)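 MV4-11 AML cells exposed to compound, with growth medium supplemented with either human serum or fetal bovine serum. Cytotoxicity IC50 was determined in each serum condition. The serum shift is the change in activity between human serum and fetal bovine serum.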

Data set [7] deals with MV4-11. Kind of data set: Antiproliferative activity against human MV4-11 cells assessed as fold decrease in cell growth measured after 48 hrs in presence of human serum by MTS assay. In kind it is functional. Put shortly: as §1
Data set [8] has as its system MV4-11. Kind of data set: Antiproliferative activity against human MV4-11 cells assessed as inhibition of cell growth measured after 48 hrs in presence of fetal bovine serum by MTS assay. In kind it is functional. In short, it runs like this: as §1
Data set [9] in a line: Aqueous solubility of the compound. It counts as physicochemical.

As usually defined, the DC50 is the midpoint of the concentration-degradation curve. The term pIC50 denotes the negative decadic logarithm of the IC50, by convention in mol/L. Usually Emax stands for the size of the effect at its maximum, as opposed to the concentration needed. The term solubility denotes the concentration that dissolves in the medium under given conditions. High values mean a readily soluble substance, low ones a poorly soluble substance.

SMILES strings stand for the structures. pIC50: −log10 of the molar value. ≈ marks a conversion by molar mass, not a printed value.

Take `O=C1CCC(N2C(=O)c3cccc(OCCCCCCCCn4cc(CCCCCCN5CCC(NC(=O)c6n[nH]cc6NC(=O)c6c(Cl)cccc6Cl)CC5)nn4)c3C2=O)C(=O)N1` (configuration not stated): the DC50 in [1] came out at 70 nM. Also, in the data set with MV4-11 [2], the pIC50 was 7.15 and the IC50 is 79.4 nM. Moreover, in data set [3], the solubility kinetic at 1.5 h was determined as 2.38 µM (≈ 2.18 µg/mL). In addition, the “log K” value in [4] was determined as 0.184. Further, the Emax in [5] was 86.2%.

Take `O=C1CCC(N2C(=O)c3cccc(OCCCCn4cc(CCCCCCCCCCN5CCC(NC(=O)c6n[nH]cc6NC(=O)c6c(Cl)cccc6Cl)CC5)nn4)c3C2=O)C(=O)N1` (configuration not stated): the DC50 in [1] came to 40 nM. Moreover, in the data set with MV4-11 [2], the pIC50 was 8.00 and the IC50 was 7.94 nM. For the same molecule, the solubility kinetic at 1.5 h in data set [3] was found to be 3.42 µM (≈ 3.14 µg/mL). For the same molecule, the “log K” value in data set [4] turned out to be 0.197. In addition, the EC with MV4-11 [6] is 28.6 nM. The “fold change (FC)” value with MV4-11 [7] turned out to be 3. In addition, the EC with MV4-11 [8] is given as 8.8 nM. For the same molecule, the maximum response (Emax) in data set [5] worked out at 88.6%.

Consider `O=C1CCC(N2C(=O)c3cccc(OCCCCCCCn4cc(CCCCCCCN5CCC(NC(=O)c6n[nH]cc6NC(=O)c6c(Cl)cccc6Cl)CC5)nn4)c3C2=O)C(=O)N1` (configuration not stated), for which the 50% degradation concentration (DC50) in [1] stood at 60 nM. Besides, in the data set with MV4-11 [2], the pIC50 is 7.22 and the IC50 was 63.1 nM. For the same molecule, the solubility kinetic at 1.5 h in data set [3] amounted to 4.7 µM (≈ 4.31 µg/mL). Moreover, the “log K” value in data set [4] came to 0.176. Besides, the maximal response (Emax) in [5] came out at 78%.

Take `O=C1CCC(N2C(=O)c3cccc(OCCCCCn4cc(CCCCN5CCC(NC(=O)c6n[nH]cc6NC(=O)c6c(Cl)cccc6Cl)CC5)nn4)c3C2=O)C(=O)N1` (configuration not stated): the DC50 in data set [1] came to 130 nM. Moreover, in the data set on MV4-11 [2], the pIC50 is 6.62 and the IC50 is 251 nM. Also, the solubility kinetic at 1.5 h in [3] is 12.4 µM (≈ 10.5 µg/mL). Moreover, the “log K” value in data set [4] was determined as 0.1. For the same molecule, the Emax in [5] was 67.5%.

`O=C1CCC(N2C(=O)c3cccc(OCCCCCCCn4cc(CCCCCN5CCC(NC(=O)c6n[nH]cc6NC(=O)c6c(Cl)cccc6Cl)CC5)nn4)c3C2=O)C(=O)N1` (configuration not stated): in data set [1], the half-maximal degradation concentration (DC50) was 100 nM. In the data set on MV4-11 [2], the pIC50 was 7.30 and the IC50 is 50.1 nM. Moreover, the solubility kinetic at 1.5 h in [3] was determined as 5.46 µM (≈ 4.86 µg/mL). Moreover, the “log K” value in data set [4] came to 0.14. Also, the maximum response (Emax) in [5] turned out to be 70.1%.

Take `O=C1CCC(N2C(=O)c3cccc(OCCCCn4cc(CCCCCN5CCC(NC(=O)c6n[nH]cc6NC(=O)c6c(Cl)cccc6Cl)CC5)nn4)c3C2=O)C(=O)N1` (configuration not stated): the DC50 in data set [1] worked out at 400 nM. Moreover, in the data set on MV4-11 [2], the pIC50 is 6.72 and the IC50 is 200 nM. In addition, in [3], the solubility kinetic at 1.5 h came out at 31.3 µM (≈ 26.5 µg/mL). Also, the “log K” value in data set [4] is recorded as 0.106. In addition, the Emax in data set [5] is 58.6%.

On to `O=C1CCC(N2C(=O)c3cccc(OCCCCCn4cc(CCCCCN5CCC(NC(=O)c6n[nH]cc6NC(=O)c6c(Cl)cccc6Cl)CC5)nn4)c3C2=O)C(=O)N1` (configuration not stated), for which, in [1], the DC50 is 950 nM. In addition, in the data set with MV4-11 [2], the pIC50 was 6.89 and the IC50 is 126 nM. Besides, the solubility in data set [9] was found to be 13.2 µM (≈ 11.4 µg/mL). In addition, the solubility kinetic at 1.5 h in data set [3] was determined as 13.2 µM (≈ 11.4 µg/mL). Also, in data set [4], the “log K” value came to 0.112. Moreover, the Emax in data set [5] is 68.5%.

Regarding `O=C1CCC(N2C(=O)c3cccc(OCCCCn4cc(CCCCCCN5CCC(NC(=O)c6n[nH]cc6NC(=O)c6c(Cl)cccc6Cl)CC5)nn4)c3C2=O)C(=O)N1` (configuration not stated), the DC50 in [1] amounted to 100 nM. Also, in the data set with MV4-11 [2], the pIC50 was 7.15 and the IC50 is 79.4 nM. Also, the concentration in solution in [9] (solubility) came to 12.9 µM (≈ 11.1 µg/mL). In addition, the solubility kinetic at 1.5 h in data set [3] worked out at 12.9 µM (≈ 11.1 µg/mL). Further, the “log K” value in [4] was 0.116. For the same molecule, the Emax in data set [5] worked out at 75.3%.

Regarding `O=C1CCC(N2C(=O)c3cccc(OCCCCn4cc(CCCCN5CCC(NC(=O)c6n[nH]cc6NC(=O)c6c(Cl)cccc6Cl)CC5)nn4)c3C2=O)C(=O)N1` (configuration not stated), the DC50 in data set [1] came out at 70 nM. In the data set on MV4-11 [2], the pIC50 was 6.72. In addition, the IC50 in the data set with MV4-11 [2] is 200 nM. Moreover, in [9], the solubility was ≥ 40 µM. For the same molecule, the solubility kinetic at 1.5 h in [3] was 40.9 µM (≈ 34.1 µg/mL). Moreover, in [4], the “log K” value stood at 0.084. In addition, the EC stood at 69.3 nM with MV4-11 [6] and 190.1 nM with MV4-11 [8]. The “fold change (FC)” value in the data set on MV4-11 [7] is listed as 3. Moreover, the Emax in data set [5] was determined as 79.1%.

For `O=C(NC1CCNCC1)c1n[nH]cc1NC(=O)c1c(Cl)cccc1Cl` [AT-7519], in the data set on MV4-11 [2], the pIC50 is 6.92 and the IC50 was 126 nM. In addition, the solubility kinetic at 1.5 h in data set [3] is 512 µM (≈ 196 µg/mL). Further, in data set [4], the “log K” value is reported as 0.134.

For the molecule `O=C1CCC(N2C(=O)c3cccc(OCCCCCCCCn4cc(CCN5CCC(NC(=O)c6n[nH]cc6NC(=O)c6c(Cl)cccc6Cl)CC5)nn4)c3C2=O)C(=O)N1` (configuration not stated), the DC50 in data set [1] was 60 nM. Further, in the data set on MV4-11 [2], the pIC50 was 7.30. For the same molecule, in the data set on MV4-11 [2], the IC50 was 50.1 nM. Also, in [9], the solubility was determined as 5.65 µM (≈ 4.87 µg/mL). The solubility kinetic at 1.5 h in data set [3] was 5.65 µM (≈ 4.87 µg/mL). In data set [4], the “log K” value is on record as 0.146. Further, the EC in the data set on MV4-11 [6] turned out to be 881.9 nM; in the data set on MV4-11 [8], 46.9 nM. Further, the “fold change (FC)” value in the data set with MV4-11 [7] stood at 20. In data set [5], the maximal response (Emax) is 88.3%.

The record behind these values is ChEMBL document CHEMBL5325481, “Examination of the Impact of Triazole Position within Linkers on Solubility and Lipophilicity of a CDK9 Degrader Series” (ACS Med Chem Lett, 2023).
